According to ChEMBL document CHEMBL4393676, “Design, Synthesis, and Preclinical Characterization of Selective Factor D Inhibitors Targeting the Alternative Complement Pathway” (J Med Chem, 2019):
Values after ≈ are worked out from the molar mass of the structure shown.

Tests used:
[1] = Clearance in C57BL/6 mouse at 1 mg/kg, iv or 10 mg/kg, po administered via gavage by HPLC-MS/MS analysis; assay type: ADME, organism-based; details: in vivo
[2] = Oral bioavailability in C57BL/6 mouse 10 mg/kg by HPLC-MS/MS analysis; assay type: ADME, organism-based; details: in vivo; for bioavailability: C57BL/6, mouse
[3] = Cmax in C57BL/6 mouse at 10 mg/kg, po administered via gavage by HPLC-MS/MS analysis; assay type: ADME, organism-based; parameters: dose 10 mg/kg, route oral; details: in vivo
[4] = AUC (0 to 7 hrs) in C57BL/6 mouse at 1 mg/kg, iv by HPLC-MS/MS analysis; assay type: ADME, organism-based; parameters: dose 1 mg/kg, time < 7 hr, route intravenous; details: in vivo; for AUC(0-t) at 7 h: C57BL/6, mouse
[5] = Volume of distribution at steady state in C57BL/6 mouse at 1 mg/kg, iv or 10 mg/kg, po administered via gavage by HPLC-MS/MS analysis; assay type: ADME, organism-based; details: in vivo, read-out: Vdss
[6] = AUC (0 to 7 hrs) in C57BL/6 mouse at 10 mg/kg, po administered via gavage by HPLC-MS/MS analysis; assay type: ADME, organism-based; parameters: time < 7 hr, dose 10 mg/kg, route oral; details: in vivo; for AUC(0-t) at 7 h: C57BL/6, mouse
[7] = Elimination half life in C57BL/6 mouse at 1 mg/kg, iv by HPLC-MS/MS analysis; assay type: ADME, organism-based; details: in vivo, read-out: beta t1/2 (converted)
[8] = Cmax in Beagle dog at 10 mg/kg, po administered via gavage by HPLC-MS/MS analysis; assay type: ADME, organism-based, Canis lupus familiaris; parameters: dose 10 mg/kg, route oral; details: in vivo
Summary of the method: (§1)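 Beagle dogs, n=3 per route: IV 1 mg/kg in 2% 1N HCl, 20% PEG 300, 50% of 20% solutol in PBS; PO gavage 10 mg/kg as solution in 20% PEG 300, 10% solutol HS15, 70% citrate buffer pH 3. Blood at 5 min (IV), 15 min, 0.5, 1, 2, 4, 7, 24 h; HPLC-MS/MS (ESI positive); non-compartmental analysis; mean ± SD.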

[9] = Time at which posterior eye cup concentration stays above in vitro IC50 for inhibition of FD-mediated alternative complementation pathway in 50% human whole blood in Brown Norway rat at 10 mg/kg, po; assay type: organism-based; details: in vivo
Summary of the method: (§2)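 Three-month-old Brown Norway rats given single 10 mg/kg oral gavage, suspension in 0.5% HPMC/0.1% Tween 80. Plasma and both eyes' retina and posterior eye cup (RPE/choroid plus posterior sclera) taken from 2 rats per time at 0.25, 0.5, 1, 3, 6, 24 h; tissues homogenized in PBS with 10% acetonitrile, supernatants by HPLC-MS/MS. AUC dose normalized.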

[10] = Half life in Beagle dog at 1 mg/kg, iv or 10 mg/kg, po administered via gavage by HPLC-MS/MS analysis; assay type: ADME, organism-based, Canis lupus familiaris; details: in vivo; summary of the method: as §1
[11] = Oral bioavailability in Beagle dog at 10 mg/kg administered via gavage by HPLC-MS/MS analysis; assay type: ADME, organism-based, Canis lupus familiaris; details: in vivo; summary of the method: as §1
[12] = Dose normalized AUC in Brown Norway rat retina at 10 mg/kg, po administered via gavage by HPLC-MS/MS analysis; assay type: ADME, organism-based; details: in vivo; summary of the method: as §2
[13] = Dose normalized AUC in Brown Norway rat plasma at 10 mg/kg, po administered via gavage by HPLC-MS/MS analysis; assay type: ADME, organism-based; details: in vivo; summary of the method: as §2
[14] = Plasma concentration in Brown Norway rat at 10 mg/kg, po administered via gavage measured at 24 hrs post dose by HPLC-MS/MS analysis; assay type: ADME, organism-based; summary of the method: as §2
[15] = Volume of distribution at steady state in Beagle dog at 1 mg/kg, iv or 10 mg/kg, po administered via gavage by HPLC-MS/MS analysis; assay type: ADME, organism-based, Canis lupus familiaris; details: in vivo, read-out: Vdss; summary of the method: as §1
Mus musculus [16] = experiment: Suppression of intravitreal injection-activated alternative complementation pathway in human FD knock-in C57BL/6 mouse model of local ocular injury assessed as reduction in ocular Ba level treated via oral gavage 2 hrs prior to intravitreal injection and measured after 4 hrs by Western blot analysis; assay type: functional, organism-based
Summary of the method: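 Human FD knock-in mice dosed by oral gavage (3 or 10 mg/kg) at time 0; 2 h later anesthetized and injected intravitreally with 1 µL sterile PBS. Eyes taken 4 h after injection; lysates analysed for Ba by Western blot, relative to vehicle, mean ± SEM.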

[17] = Drug level in Brown Norway rat retina at 10 mg/kg, po administered via gavage measured at 24 hrs post dose by HPLC-MS/MS analysis; assay type: ADME, organism-based; details: in vivo, BLD = below limit of detection; summary of the method: as §2
[18] = Drug level in Brown Norway rat posterior eye cup at 10 mg/kg, po administered via gavage measured at 24 hrs post dose by HPLC-MS/MS analysis; assay type: ADME, organism-based; details: read-out: Drug uptake; summary of the method: as §2
Mus musculus [19] = experiment: Suppression of LPS-induced alternative complementation pathway in human FD knock-in C57BL/6 mouse assessed as reduction in plasma Ba level treated via oral gavage […] prior to LPS stimulation and measured up to 24 hrs post-dose; assay type: functional, organism-based
[20] = AUClast in Beagle dog at 10 mg/kg, po administered via gavage by HPLC-MS/MS analysis; assay type: ADME, organism-based, Canis lupus familiaris; parameters: dose 10 mg/kg, time 0 - last, route oral; details: in vivo; summary of the method: as §1
[21] = Clearance in Beagle dog at 1 mg/kg, iv or 10 mg/kg, po administered via gavage by HPLC-MS/MS analysis; assay type: ADME, organism-based, Canis lupus familiaris; details: in vivo; summary of the method: as §1
[22] = Dose normalized AUC in Brown Norway rat posterior eye cup at 10 mg/kg, po administered via gavage by HPLC-MS/MS analysis; assay type: ADME, organism-based; details: in vivo; summary of the method: as §2
[23] = Tmax in Beagle dog at 10 mg/kg, po administered via gavage by HPLC-MS/MS analysis; assay type: ADME, organism-based, Canis lupus familiaris; details: in vivo; summary of the method: as §1
Tryptase beta-2 = Tryptase beta-2 (Homo sapiens, UniProt P20231); experiment: Inhibition of tryptase-beta2 (unknown origin)
[24] = Solubility of the compound at pH 6.8; assay type: physicochemical; details: buffer
Coagulation factor XI = Coagulation factor XI (Homo sapiens, UniProt P03951); experiment: Inhibition of F11a (unknown origin)

Row | Compound | clearance [1] [L/h/kg] | bioavailability [2] [%] | Cmax [3] [µM] | Vd [5] [L/kg] | half-life [7] [h] | AUC(0-t) at 7 h [4] [µM·h] | AUC(0-t) at 7 h [6] [µM·h] | other results
1 | NCc1cccc(-c2cccc(COc3ccccc3CC(=O)O)c2)c1 | 0.84 | 100 | – | – | – | – | – | –
2 | N[C@H](CCO)c1cccc(-c2cccc(COc3ccccc3CC(=O)O)c2)c1 | 0.522 | 39 | 10.7 | 0.3 | 1.3 | 4.97 | 19.5 | –

Continued, in another order:

Row | clearance [1] [L/h/kg] | bioavailability [2] [%] | Cmax [3] [µM] | Vd [5] [L/kg] | half-life [7] [h] | AUC(0-t) at 7 h [4] [µM·h] | AUC(0-t) at 7 h [6] [µM·h] | Compound | other results
3 | 0.042 | – | 26 | 0.1 | 2.5 | – | – | N[C@H](CO)c1cccc(-c2cc(Br)cc(COc3ccccc3CC(=O)O)c2)c1 | F ([2]; mouse): 25%; AUC ([4]; mouse, 7 h): 48.7 µM·h; AUC ([6]; mouse, 7 h): 11.6 µM·h
4 | 0.156 | 83 | 31 | 0.3 | 1.6 | 16.1 | 125 | N[C@H](CO)c1cccc(-c2cccc(COc3ccccc3CC(=O)O)c2)c1 | Cmax [8]: 16.5 µM; Time [9]: > 24 h; half-life [10]: 3.8 h; bioavailability [11]: 70%; AUC/dose [12]: 8 nM·h; AUC/dose [13]: 2300 nM·h; concentration at 24 h [14]: 0.034 µM; Vd [15]: 0.8 L/kg; Activity (Mus musculus [16]): Dose-dependent effect; Drug uptake [17]: Bld; concentration at 24 h [18]: 0.29 µM; Activity (Mus musculus [19]): Dose-dependent effect; AUC(0-t) [20]: 85 µM·h; clearance [21]: 0.228 L/h/kg; AUC/dose [22]: 1160 nM·h; Tmax [23]: 0.8 h
5 | 1.32 | 10 | – | – | – | – | – | NCc1cccc(-c2cccc(C(=O)Nc3ccccc3CC(=O)O)c2)c1 | IC50 (Tryptase beta-2): 2.3 µM; solubility [24]: 220 µM (≈ 79.3 µg/mL); IC50 (Coagulation factor XI): 2.8 µM
